ChEMBL document CHEMBL1147981, “Small molecule activators of SIRT1 as therapeutics for the treatment of type 2 diabetes” (Nature, 2007)
Calls of active or inactive are those of the source. No cut-off for these calls is given here.

Columns and labels:
[1] = target: T1, NAD-dependent protein deacetylase sirtuin-1 (Homo sapiens) (UniProt Q96EB6); assay: Activation of human SIRT1-B (172-664) construct by mass spectrometry assay relative to control
T1 sequence (whole entry): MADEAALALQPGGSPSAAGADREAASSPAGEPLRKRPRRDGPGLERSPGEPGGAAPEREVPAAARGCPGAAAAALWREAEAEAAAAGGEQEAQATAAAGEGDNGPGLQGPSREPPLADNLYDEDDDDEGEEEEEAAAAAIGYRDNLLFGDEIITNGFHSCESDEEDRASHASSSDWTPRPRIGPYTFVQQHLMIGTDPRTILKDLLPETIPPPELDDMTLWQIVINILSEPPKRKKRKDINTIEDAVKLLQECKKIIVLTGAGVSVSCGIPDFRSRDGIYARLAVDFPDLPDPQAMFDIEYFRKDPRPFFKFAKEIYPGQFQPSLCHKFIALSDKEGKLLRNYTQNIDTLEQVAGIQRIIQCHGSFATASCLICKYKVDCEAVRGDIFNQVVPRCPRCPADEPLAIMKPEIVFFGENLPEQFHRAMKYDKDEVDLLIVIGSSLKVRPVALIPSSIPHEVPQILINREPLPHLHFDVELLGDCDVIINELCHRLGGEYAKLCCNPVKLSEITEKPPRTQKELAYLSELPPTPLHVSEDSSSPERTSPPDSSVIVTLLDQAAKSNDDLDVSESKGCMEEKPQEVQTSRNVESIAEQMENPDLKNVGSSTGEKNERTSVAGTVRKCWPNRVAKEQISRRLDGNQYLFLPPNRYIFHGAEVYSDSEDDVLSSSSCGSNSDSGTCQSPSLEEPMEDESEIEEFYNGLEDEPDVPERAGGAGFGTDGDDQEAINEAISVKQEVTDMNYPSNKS

[2] = target: T2, NAD-dependent protein deacetylase sirtuin-3, mitochondrial (Homo sapiens, UniProt Q9NTG7); assay: Activation of SIRT3 by mass spectrometry assay
T2 sequence (Q9NTG7 whole entry): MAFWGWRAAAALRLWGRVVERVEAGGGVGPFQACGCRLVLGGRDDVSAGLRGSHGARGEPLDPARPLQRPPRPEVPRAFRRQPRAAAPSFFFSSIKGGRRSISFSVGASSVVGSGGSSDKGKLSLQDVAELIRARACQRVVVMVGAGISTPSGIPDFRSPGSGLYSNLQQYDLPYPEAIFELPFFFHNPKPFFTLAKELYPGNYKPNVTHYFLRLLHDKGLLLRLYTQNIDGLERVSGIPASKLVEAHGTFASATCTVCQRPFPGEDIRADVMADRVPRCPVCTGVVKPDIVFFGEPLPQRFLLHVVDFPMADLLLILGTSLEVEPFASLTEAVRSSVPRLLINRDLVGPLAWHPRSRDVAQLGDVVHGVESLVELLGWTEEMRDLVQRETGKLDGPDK

[3] = target: T1, NAD-dependent protein deacetylase sirtuin-1 (Homo sapiens); assay: Activation of human SIRT1-C construct by mass spectrometry assay relative to control
[4] = tested on: Mus musculus; assay: Effect on body weight in diabetic Lep ob/ob mouse model at 1000 mg/kg, po; assay type: functional, organism-based; design: dose 1000 mg/kg
How it was run: (§1)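 ob/ob mice received at 6 weeks, kept on 60%-fat diet from at least one week before study; ~40-45 g; grouped by body weight and glucose; once-daily oral gavage in 2% HPMC + 0.2% DOSS. One-way ANOVA with Dunnett's test vs control, p<0.05.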

[5] = target: T1, NAD-dependent protein deacetylase sirtuin-1 (Homo sapiens); assay: Activation of human SIRT1 expressed in Escherichia coli BL21 by mass spectrometry assay
[6] = tested on: Mus musculus; assay: Reduction of blood glucose level in DIO C57BL/6 mouse model at 500 mg/kg, po after 4 weeks; assay type: functional, organism-based; design: dose 500 mg/kg
How it was run: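 Male C57BL/6 mice, started at nine weeks, fed 60%-fat diet until mean weight ~40 g; 6-10 per group; once-daily oral gavage in 2% HPMC + 0.2% DOSS. Fed glucose at 2, 4, 6, 8, 10 weeks; IPGTT after 5 weeks; ITT after 10 weeks. One-way ANOVA with Dunnett's test vs control, p<0.05.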

[7] = target: T1, NAD-dependent protein deacetylase sirtuin-1 (Homo sapiens); assay: Activation of SIRT1 in human U2OS cells assessed as decrease in p53 deacetylation level at 100 uM; assay type: cell-based
How it was run: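 U-2 OS cells plated at 1.5 X 10⁴ cells/well; compounds (DMSO) added after 24 h, then doxorubicin (1 μg/ml final) to induce p53. Replicate plates were co-treated with a SIRT1-specific inhibitor. Cells were fixed, permeabilized and immunostained for Ac-Lys382-p53 and beta-tubulin, with infrared scanning. Signals were background-corrected, normalized to tubulin, then to vehicle (% acetylated p53).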

[8] = target: T1, NAD-dependent protein deacetylase sirtuin-1 (Homo sapiens); assay: Activation of human SIRT1-E (225-664) construct by mass spectrometry assay relative to control
[9] = target: T1, NAD-dependent protein deacetylase sirtuin-1 (Homo sapiens); assay: Activation of human SIRT1 assessed as decrease in Km of enzyme for acetylated peptide substrate by mass spectrometry assay
[10] = target: T1, NAD-dependent protein deacetylase sirtuin-1 (Homo sapiens); assay: Activation of human SIRT1-H (240-664) construct by mass spectrometry assay relative to control
[11] = target: T1, NAD-dependent protein deacetylase sirtuin-1 (Homo sapiens); assay: Activation of human SIRT1-D (219-664) construct by mass spectrometry assay relative to control
[12] = tested on: Mus musculus; assay: Reduction of blood glucose level in diabetic Lep ob/ob mouse model at 1000 mg/kg, po after 3 weeks; assay type: functional, organism-based; design: dose 1000 mg/kg; how it was run: as §1
[13] = target: T3, NAD-dependent protein deacetylase sirtuin-2 (Homo sapiens, UniProt Q8IXJ6); assay: Activation of SIRT2 by mass spectrometry assay
T3 sequence (Q8IXJ6 whole entry): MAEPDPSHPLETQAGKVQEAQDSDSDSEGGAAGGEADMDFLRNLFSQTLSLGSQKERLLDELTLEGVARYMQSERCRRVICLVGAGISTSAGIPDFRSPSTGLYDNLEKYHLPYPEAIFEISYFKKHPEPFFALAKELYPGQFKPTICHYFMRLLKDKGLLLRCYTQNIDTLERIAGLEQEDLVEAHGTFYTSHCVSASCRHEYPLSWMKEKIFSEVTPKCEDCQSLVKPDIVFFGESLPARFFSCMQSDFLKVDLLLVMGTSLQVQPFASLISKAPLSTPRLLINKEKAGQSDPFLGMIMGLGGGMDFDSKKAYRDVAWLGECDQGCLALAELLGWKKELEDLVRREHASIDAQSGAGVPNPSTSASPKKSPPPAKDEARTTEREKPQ

[14] = target: T1, NAD-dependent protein deacetylase sirtuin-1 (Homo sapiens); assay: Activation of human SIRT1-F (230-664) construct by mass spectrometry assay relative to control
[15] = target: T1, NAD-dependent protein deacetylase sirtuin-1 (Homo sapiens); assay: Activation of human SIRT1-G (235-664) construct by mass spectrometry assay relative to control
[16] = target: T1, NAD-dependent protein deacetylase sirtuin-1 (Homo sapiens); assay: Activation of human SIRT1-A (156-664) construct by mass spectrometry assay relative to control
[17] = organism: Mus musculus; assay: Reduction of insulin level in chow-fed C57BL/6 mouse; assay type: functional, organism-based

Activity [1]: 1.7
EC50 [2]: > 300 µM
Activity [3]: 1.9
Activity [5]: 201%
Activity [7]: Active
Activity [8]: 1.3
Activity [9]: Active
Activity [10]: 1.2
Activity [11]: 1.3
EC50 [13]: > 300 µM
Activity [14]: 1.1
Activity [15]: 1.2
Activity [16]: 1.8
Compound: Oc1ccc(/C=C/c2cc(O)cc(O)c2)cc1 [RESVERATROL]
Activity [4]: inactive
Activity [6]: Active
Activity [12]: Active
Activity [17]: Active
